ChEMBL document CHEMBL4304743, “Discovery of ( E)- N1-(3-Fluorophenyl)- N3-(3-(2-(pyridin-2-yl)vinyl)-1 H-indazol-6-yl)malonamide (CHMFL-KIT-033) as a Novel c-KIT T670I Mutant Selective Kinase Inhibitor for Gastrointestinal Stromal Tumors (GISTs)” (J Med Chem, 2019)
Active and inactive are the calls of the source. The rule behind the calls is not given here.

Experiments:
[1] = Antitumor activity against human GIST5R cells xenografted in nude mouse assessed as tumor weight at 25 mg/kg, po administered […] via gavage for 28 days (reference value: 0.59g); format: functional
Summary of the method: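 Female nu/nu mice (5 weeks old) given subcutaneous right-flank GIST-5R cells in Matrigel. Dosing began at tumors of 200-400 mm3; randomized, 4 mice per group. Daily oral dosing (QD) at 25, 50 or 100 mg/kg in 0.5% methylcellulose/0.4% Tween80, or vehicle alone, for 28 days. Body weight and tumor volume, (W²×L)/2, measured daily; mean±SEM.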

[2] = Drug level in plasma of nude mouse xenograted with human GIST5R cells at 100 mg/kg, po administered as single dose and measured at 30 mins; format: ADME, organism-based; conditions: in vivo, 0.5 h
Summary of the method: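 GIST-5R xenograft nu/nu mice given a single 100 mg/kg oral dose; plasma drug concentration followed over a time course alongside tumor p-c-KIT, p-ERK and p-AKT.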

GISTT1 = experiment: Induction of apoptosis in human GISTT1 cells harboring c-KIT 560 to 578 deletion mutant assessed as increase in cleaved caspase level after 24 hrs by Western blot analysis; format: functional, cell-based
[3] = test system: Mast/stem cell growth factor receptor Kit (Homo sapiens), P10721 [N822K]; experiment: Inhibition of TEL fused c-KIT N822K mutant (unknown origin) transfected in mouse BAF3 cells assessed as growth inhibition after 72 hrs by CCK8 assay; format: cell-based
Summary of the method: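 Tel-c-KIT-transformed BaF3 lines (IL-3 independent) kept in RPMI 1640 with 10% FBS, 2% L-glutamine and pen/strep. Cells at 1.5 to 5 × 10^4 cells/mL mixed with graded compound and incubated 72 h at 37 °C, 5% CO2. Viability by CCK-8 absorbance at 450 nm, normalized to DMSO. GI50 from dose–response fit.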

[4] = target: Serine/threonine-protein kinase 25 (Homo sapiens, UniProt O00506); experiment: Binding affinity to wild-type human partial length STK25 (V14 to H295 residues) expressed in bacterial expression system assessed as enzyme remaining activity at 1 uM by Kinomescan assay relative to control
Summary of the method: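 KINOMEscan competition binding panel of 468 kinases and mutants, compound at 1 μM; binding reported as percent of control.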

Mus musculus [5] = experiment: Inhibition of c-KIT phosphorylation at Y719 residue in tumor of human GIST5R cells xenografted in nude mouse at 100 mg/kg, po administered as single dose and measured at 2 hrs; format: functional, organism-based
Summary of the method: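 Female nu/nu mice bearing subcutaneous GIST-5R xenografts (cells in Matrigel, right flank) given one oral gavage dose of 100 mg/kg in HKI suspension (0.5% methocellulose/0.4% Tween80 in ddH2O). Tumors collected over a 2 h time course; p-c-KIT, p-ERK and p-AKT assessed by Western blot; plasma drug levels monitored in parallel.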

Mus musculus [6] = experiment: Inhibition of ERK phosphorylation at T202/Y204 residue in tumor of human GIST5R cells xenografted in nude mouse at 100 mg/kg, po administered as single dose and measured at 2 hrs; format: functional, organism-based
Summary of the method: (§1)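 Female nu/nu mice bearing subcutaneous GIST-5R tumors (cells in Matrigel, right flank) given one oral dose of 100 mg/kg in 0.5% methylcellulose/0.4% Tween80. Tumors collected over a 2 h time course. p-c-KIT, p-ERK and p-AKT measured alongside plasma drug levels.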

[7] = Cmax in mouse at 10 mg/kg, po measured after 5 to 720 mins by LC-tandem mass spectrometry analysis; format: ADME, organism-based; design: dose 10 mg/kg, route oral; conditions: in vivo
Summary of the method: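 Mice dosed 1 mg/kg i.v. or 10 mg/kg p.o.; plasma drug levels by LC-MS/MS, parameters by noncompartmental analysis; values not from triplicate testing.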

Homo sapiens = species: Homo sapiens; experiment: Selectivity ratio, ratio of IC50 for wild-type His-tagged c-KIT (unknown origin) expressed in baculovirus infected sf9 cells to IC50 for His-tagged c-KIT T670I mutant (544 to 935 residues) (unknown origin) expressed in baculovirus infected sf9 cells
Summary of the method: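 Purified protein: His-tagged c-KIT wt or T670I, residues 544−935, expressed in baculovirus-infected SF9 cells. Purified by Ni-NTA then Superdex-200. Enzyme (wt 20 ng/µL, T670I 15 ng/µL) preincubated with inhibitor 60 min at room temperature. Then ATP/substrate added (50 µM ATP) and run 1 h at 37 °C. ADP-Glo luminescence read-out; IC50 from fitted dose–response curves.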

[8] = test system: Mast/stem cell growth factor receptor Kit (Homo sapiens), P10721 [UNDEFINED MUTATION]; experiment: Inhibition of c-KIT 560 to 578 deletion/T670I double mutant in human GIST5R cells assessed as reduction in c-KIT autophosphorylation at Y719 residue at 0.1 uM to 3 uM after 1 hr by Western blot analysis; format: cell-based
Summary of the method: (§2)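 Serial compound dilutions applied for 1 h to GIST-T1, GIST-T1-T670I (CRISPR/Cas9 T670I knock-in, clone confirmed by Sanger sequencing) or GIST-5R cells in DMEM with 10% FBS. Cells then lysed and phospho-proteins detected by standard Western blotting.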

[9] = test system: Mast/stem cell growth factor receptor Kit (Homo sapiens), P10721 [UNDEFINED MUTATION]; experiment: Binding affinity to human partial length c-KIT V559D/[…] double mutant (Y545 to D952 residues) expressed in bacterial expression system assessed as enzyme remaining activity at 1 uM by Kinomescan method relative to control
Summary of the method: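 KINOMEscan binding profile (DiscoverX) run at 1 μM against a panel of 468 kinases and mutants. Read-out is percent of control (%Ctrl) remaining bound.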

Mus musculus [10] = experiment: Inhibition of c-KIT phosphorylation at Y703 residue in tumor of human GIST5R cells xenografted in nude mouse at 100 mg/kg, po administered as single dose and measured after 2 hrs; format: functional, organism-based; summary of the method: as §1
[11] = test system: Mast/stem cell growth factor receptor Kit (Homo sapiens), P10721 [UNDEFINED MUTATION]; experiment: Inhibition of c-KIT 560 to 578 deletion/T670I double mutant in human GISTT1 cells assessed as reduction in c-KIT autophosphorylation at Y823 residue at 0.1 uM to 3 uM after 1 hr by Western blot analysis; format: cell-based; summary of the method: as §2
[12] = test system: Mast/stem cell growth factor receptor Kit (Homo sapiens), P10721 [UNDEFINED MUTATION]; experiment: Inhibition of c-KIT 560 to 578 deletion/T670I double mutant in human GISTT1 cells assessed as reduction in ERK phosphorylation at T202/Y204 residue at 0.1 uM to 3 uM after 1 hr by Western blot analysis; format: cell-based; summary of the method: as §2
[13] = Half-life in Sprague-Dawley rat at 10 mg/kg, po measured after 5 to 720 mins by LC-tandem mass spectrometry analysis; format: ADME, organism-based; conditions: in vivo
Summary of the method: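 Male Sprague-Dawley rats (190-210 g), fasted 12 h, randomized into two groups: 1 mg/kg i.v. or 10 mg/kg p.o., both formulated in 10% DMSO/90% of 5% glucose water. Blood sampled at 2-720 min (i.v.) or 5-720 min (p.o.). Plasma protein-precipitated with methanol, caffeine internal standard, LC-MS/MS. Noncompartmental analysis; triplicate, ±SD.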

GIST882 = experiment: Antiproliferative activity against human GIST882 cells harboring c-KIT K642E mutant incubated for 72 hrs by CCK8 assay; format: functional; conditions: GIST882, 72 h
Summary of the method: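 Adherent GIST cells seeded at 1.5-5 × 10^4 cells/mL and left overnight at 37 °C, 5% CO2. Medium then replaced with medium holding serial compound dilutions; 72 h incubation. Viability by CCK-8, absorbance at 450 nm, normalized to DMSO control; GI50 from dose-response fit.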

Mast/stem cell growth factor receptor Kit (Homo sapiens), P10721 [UNDEFINED MUTATION], sequence (P10721 whole entry, looked up, stated change not applied, the tested form may be a part): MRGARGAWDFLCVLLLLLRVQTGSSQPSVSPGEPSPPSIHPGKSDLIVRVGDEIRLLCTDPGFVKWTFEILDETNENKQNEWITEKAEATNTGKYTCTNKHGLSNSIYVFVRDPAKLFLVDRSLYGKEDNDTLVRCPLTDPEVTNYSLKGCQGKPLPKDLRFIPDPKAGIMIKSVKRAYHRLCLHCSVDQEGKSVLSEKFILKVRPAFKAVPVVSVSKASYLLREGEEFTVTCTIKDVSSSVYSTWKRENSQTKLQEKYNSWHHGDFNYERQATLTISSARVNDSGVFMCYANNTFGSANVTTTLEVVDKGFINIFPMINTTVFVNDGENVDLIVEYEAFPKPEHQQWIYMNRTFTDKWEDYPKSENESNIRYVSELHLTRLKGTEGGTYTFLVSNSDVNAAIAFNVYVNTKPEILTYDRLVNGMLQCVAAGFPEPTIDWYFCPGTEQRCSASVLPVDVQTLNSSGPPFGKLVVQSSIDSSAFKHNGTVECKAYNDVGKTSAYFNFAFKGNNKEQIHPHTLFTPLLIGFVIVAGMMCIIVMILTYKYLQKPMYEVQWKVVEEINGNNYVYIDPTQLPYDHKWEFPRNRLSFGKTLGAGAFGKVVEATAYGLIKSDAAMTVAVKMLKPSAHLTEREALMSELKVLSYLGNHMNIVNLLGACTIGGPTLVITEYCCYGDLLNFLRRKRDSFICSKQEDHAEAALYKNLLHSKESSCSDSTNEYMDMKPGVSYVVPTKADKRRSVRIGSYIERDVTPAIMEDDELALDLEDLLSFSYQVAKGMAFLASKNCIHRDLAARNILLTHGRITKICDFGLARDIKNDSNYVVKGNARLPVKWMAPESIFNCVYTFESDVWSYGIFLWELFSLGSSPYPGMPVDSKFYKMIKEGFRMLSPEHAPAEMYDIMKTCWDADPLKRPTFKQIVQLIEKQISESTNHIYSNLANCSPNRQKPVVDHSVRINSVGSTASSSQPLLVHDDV
Serine/threonine-protein kinase 25, sequence (O00506 whole entry, looked up, the tested form may be a part): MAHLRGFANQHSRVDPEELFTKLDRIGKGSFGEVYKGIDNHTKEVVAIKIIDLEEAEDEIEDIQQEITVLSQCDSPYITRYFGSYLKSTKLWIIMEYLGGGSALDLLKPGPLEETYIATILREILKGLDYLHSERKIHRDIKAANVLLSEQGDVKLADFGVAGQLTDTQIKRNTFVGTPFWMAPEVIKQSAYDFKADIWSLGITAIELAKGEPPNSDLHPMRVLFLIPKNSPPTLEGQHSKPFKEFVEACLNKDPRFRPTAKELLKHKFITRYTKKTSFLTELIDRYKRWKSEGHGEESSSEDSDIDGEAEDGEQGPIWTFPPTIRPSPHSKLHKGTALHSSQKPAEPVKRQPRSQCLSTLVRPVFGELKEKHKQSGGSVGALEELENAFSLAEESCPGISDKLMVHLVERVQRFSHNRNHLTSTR
Mast/stem cell growth factor receptor Kit (Homo sapiens), P10721 [N822K], sequence (P10721 whole entry N822K, the tested form may be a part): as the sequence (P10721 whole entry, looked up, stated change not applied, the tested form may be a part) above, with N822K counted along it

SMILES: O=C(CC(=O)Nc1ccc2c(/C=C/c3ccccn3)n[nH]c2c1)Nc1cccc(F)c1
- Activity [1]: 0.33 g
- Drug uptake [2]: Active
- Activity (GISTT1): Dose-dependent effect
- GI50 [3]: 6.06 µM
- Activity [4]: 0%
- inhibition (Mus musculus [5]): Active
- inhibition (Mus musculus [6]): Active
- Cmax [7]: 1120 ng/mL
- Ratio IC50 (Homo sapiens): 12
- inhibition [8]: Active
- Activity [9]: < 1%
- inhibition (Mus musculus [10]): inactive
- inhibition [11]: Active
- inhibition [12]: Active
- half-life [13]: 4.9 h
- GI50 (GIST882): 0.296 µM
